# Source: PubChem BioAssay
# SF1 activator: activators of human SF-1, primary screen, cell-based, CHO-K1, Gal4-SF-1 LBD, luciferase luminescence; activation, % at 10 µM; Steroidogenic factor 1 (Homo sapiens), Q13285; CHO-K1 Gal4-SF-1 LBD luciferase reporter; % increase over DMSO SF-1-specific signal; 1.9% of 65,000 active;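 active means activation above the mean activation of all tested compounds plus 3 SD, cut at about 50% in these data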
#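 System: CHO-K1 cells with Gal4–hSF-1 LBD chimera plus Gal4-driven luciferase; quantity: 4,000 CHO-K1 cells per well; compound: one dose, 10 µM compound, 1% DMSO; times: 20 h compound treatment, 37 °C; measured by: SteadyLite luciferase luminescence; read-out: percent activation versus DMSO; benchmarks: DMSO and mock-transfected background; replicates: one test per compound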
# TNAP act DEA: human TNAP enzyme activators, primary screen, biochemical, luminescent, intermediate phosphate acceptor level. purified TNAP, CDP-star luminescence, 100 mM DEA, 30 min; active compounds read high; scale: 0 levamisole-inhibited, 1 vehicle-only enzyme. AID 813, 2007. activation factor at 20 µM. 64,000 tested, under 10 active. Alkaline phosphatase, tissue-nonspecific isozyme (Homo sapiens), P05186;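 active means activation factor of at least 2 at 20 µM, relative to controls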
# Target sequence (P05186 whole entry, looked up): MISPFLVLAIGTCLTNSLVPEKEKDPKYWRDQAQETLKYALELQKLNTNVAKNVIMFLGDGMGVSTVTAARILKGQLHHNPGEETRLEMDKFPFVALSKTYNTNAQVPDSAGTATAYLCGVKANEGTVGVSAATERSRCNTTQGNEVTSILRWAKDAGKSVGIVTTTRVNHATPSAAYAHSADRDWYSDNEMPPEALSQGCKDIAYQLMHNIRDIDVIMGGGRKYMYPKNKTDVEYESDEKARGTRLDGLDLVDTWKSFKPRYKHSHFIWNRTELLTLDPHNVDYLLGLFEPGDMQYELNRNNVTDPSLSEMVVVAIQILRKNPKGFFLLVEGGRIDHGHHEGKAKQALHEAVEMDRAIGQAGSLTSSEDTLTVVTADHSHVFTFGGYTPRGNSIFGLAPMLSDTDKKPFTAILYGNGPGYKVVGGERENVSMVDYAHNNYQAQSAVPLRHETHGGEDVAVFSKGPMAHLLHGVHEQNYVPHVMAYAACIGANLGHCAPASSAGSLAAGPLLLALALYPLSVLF
# MT1-MMP txn act: MT1-MMP promoter reporter activation – cell-based, luciferase luminescence, primary screen; HT1080 MT1-MMP promoter luciferase reporter, overnight; active compounds read high; activation factor at 10 µM; 0.16% of 86,000 active;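 active means activation factor of at least 2 for MT1-MMP transcription at 10 µM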
# RORA act: activators of orphan receptor RORA, primary screen, cell-based, luminescence; CHO-K1 Gal4-RORA LBD luciferase reporter; percent increase over mock-subtracted basal signal; activation, % at 10 µM; 1.5% of 65,000 active; AID 560, 2006;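 active means activation above the mean of all tested compounds plus 3 SD, cut at about 49% in these data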;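 further: 0% = DMSO-treated RORA cells and 100% = added signal equal to DMSO minus mock-transfected cells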
# MMP13 inh: human MMP13 inhibitors, primary screen, biochemical, FRET peptide cleavage; MMP-13 fTHP FRET cleavage, Mca fluorescence; 0.07% of 65,000 active; inhibition, % at 4 µM; AID 570, 2006; Collagenase 3 (Homo sapiens), P45452;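 active means inhibition above the mean of compound-free control plate wells plus 3 SD, cut at about 14% in these data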;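 further: 0% = DMSO wells and 100% = wells with reference MMP-13 inhibitor after basal subtraction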
# Starred values were filed as active, the others as inactive; nt = no result shown. Hits are enriched below; roughly 2.1% of the tested compounds scored in any of these assays.
SMILES,SF1 activator,TNAP act DEA,MT1-MMP txn act,RORA act,MMP13 inh
COc1ccc(NC(=O)NCCN2C(=O)C3C4C=CC(C4)C3C2=O)cc1 (configuration not stated),30.2,0.8,1.5,65.8*,-5.1
CCCCNC(=O)c1cc(-c2ccc(OC)cc2)on1,47.1,0.9,nt,59.0*,-11.8
FC(F)(F)Oc1ccc(Nc2nc3ccccc3o2)cc1,38.8,0.9,2.2*,70.6*,-4.8
CC(=O)Cc1nsc(Nc2ccc3c(c2)OCCO3)n1,67.4*,0.9,1.7,121.8*,1.6
c1ccn2c(SCc3ccc4c(c3)OCCO4)nnc2c1,39.7,0.9,1.5,56.6*,-8.4
C[C@@H](C(=O)Nc1ccc2ccccc2c1)[C@H]1C[C@]1(C)[C@H](NC(=O)Oc1ccc(F)cc1)c1ccccc1,nt,nt,1.3,nt,nt
NC(=O)c1ccsc1NC(=O)c1ccc(S(=O)(=O)N2CCCCC2)cc1,35.5,1,1.3,77.6*,3.1
CCOC(=O)c1cnn(-c2cc(C)nc3c(-c4ccccc4)cnn23)c1N,-0.5,0.9,1.2,14.2,0.8
O=c1c2c3c(sc2nc2n1CCCCC2)CCCC3,59.5*,0.9,1.7,105.6*,4.0
COC(=O)[C@@]1(Cc2ccccc2)[C@H]2c3cc(C(=O)N4CCCC4)n(Cc4ccc(S(C)(=O)=O)cc4)c3C[C@H]2CN1C(=O)c1ccccc1,nt,nt,1.1,nt,nt
COc1cc2cc(CN(Cc3nnnn3Cc3ccccc3)CC3CCCO3)c(=O)[nH]c2cc1OC (configuration not stated),-0.2,1,1,-19.6,-51.0
O=C(Nc1ccc(Cl)c(Cl)c1)N1CC=CCC1,55.4*,1,1.9,57.8*,4.1
Cc1ccc(NC(=O)c2c(C)nc(Nc3nc4ccccc4o3)nc2C)cc1,3.8,1,1.2,-28.0,0.7
Cc1ccc(CNC(=O)CSc2c3c(nc4cc(Cl)ccc24)CCCC3)o1,nt,nt,1.1,nt,nt
COc1ccc(-c2nc(C#N)c(NCC3CCCO3)o2)cc1OC (configuration not stated),19.1,1,1.4,52.7*,-366.5
O=c1c2c3c(sc2nc2n1CCCCC2)CCCCC3,42.1,0.8,1.5,55.3*,-5.1
Cc1cc(NC(=O)c2oc3ccccc3c2C)ccc1-n1cnnn1,8.6,0.9,1.6,86.0*,-1.6
Cc1cc(Nc2ccccc2C(=O)O)nc2nc3ccccc3c(=O)n12,-6.0,0.9,1.4,-0.9,2.1
Cn1c(SCc2ccccc2Cl)nnc1-c1cnccn1,56.1*,0.9,1.6,51.5*,0.3
COC(=O)CN=C1OC(=O)N2C(=O)C3=C4[C@@H](C[C@H]5C(=O)N(c6ccccc6)C(=O)[C@H]5[C@H]4[C@@]12Cc1ccccc1)[C@H]1C(=O)N(c2ccccc2)C(=O)[C@H]1[C@H]3C,nt,nt,1.2,nt,nt
c1ccc(-c2csc3nnc(SCc4ccc5c(c4)OCCO5)n23)cc1,19.5,nt,1,23.1,-3.8
CC(=O)c1c(C)[nH]c(C(=O)NCCC2=CCCCC2)c1C,84.3*,1,0.8,68.6*,1.7
COCCNC(=O)[C@@]1(Cc2ccccc2)C=C[C@@H](C)N1C(=O)OC,nt,nt,1,nt,nt
CCC/C=C(\CCC)C(NS(=O)(=O)c1cccc2cccnc12)c1ccc(-c2ccccc2)cc1 (configuration not stated),nt,nt,1.2,nt,nt
COC(=O)CNC(=O)C1(CC(C)C)C=CCN1C(C)=O (configuration not stated),nt,nt,1.1,nt,nt
SMILES,SF1 activator,TNAP act DEA,MT1-MMP txn act,RORA act,MMP13 inh
COC(=O)Cn1c(C(=O)N(C)C)cc2c1C[C@H]1CN(C(=O)c3ccccc3)[C@@](Cc3ccc(OC)cc3)(C(=O)OC)[C@@H]21,nt,nt,1.2,nt,nt
CC(C)CC(=O)Nc1cccc(-c2nc3ccccc3o2)c1,0.0,0.9,1,-7.8,-11.6
Cn1c(C(=O)NCc2ccc3c(c2)OCO3)cc2sccc21,14.6,0.8,1.4,4.8,4.8
CCCC(=O)Nc1ccc(NC(=O)c2ccccc2OC)cn1,0.4,1,1.2,-16.2,8.8
CN(C1CCCCC1)S(=O)(=O)c1ccc(S(=O)(=O)N2CCN(C(=O)c3ccccc3F)CC2)cc1,nt,nt,1.1,nt,nt
COc1ccc(OC)c(N=c2oc3cc(O)ccc3cc2C(N)=O)c1,43.4,0.9,1,68.5*,-195.8
COc1cccc(-c2noc(-c3cccnc3)n2)c1,21.5,0.9,1.4,86.1*,1.1
O=C(c1cc(-c2ccccc2)on1)N1CCCC1,56.7*,0.9,0.9,24.6,-2.2
CCN(CC)c1ccc2cc(C(C)=O)c(=O)oc2c1,nt,nt,1.5,nt,nt
Cn1cccc1C(=O)OCc1csc(-c2ccccc2)n1,6.4,1,0.6,59.1*,-2.5
CCOC(=O)C(C)n1cnc2c(cnn2-c2ccc(Cl)cc2)c1=O (configuration not stated),70.0*,0.9,1.1,40.4,-0.2
COc1cccc(C(=O)Nc2cccc(SC)c2)c1,80.7*,0.8,1.1,51.3*,-4.0
CCCn1cnc2c(cnn2-c2ccc(F)cc2)c1=O,52.4*,0.9,1.5,34.2,-0.6
CCN(CC)c1ccc2cc(-c3nnc(-c4ccncc4)o3)c(=O)oc2c1,73.2*,0.9,1.4,25.0,4.4
Cc1ccc(S(=O)(=O)N(C)c2ccc(C(=O)N3CCN(Cc4ccc5c(c4)OCO5)CC3)cc2)cc1,nt,nt,1,nt,nt
Cc1c(C(=O)Nc2nnc(C(F)(F)F)s2)oc2ccccc12,41.2,0.9,1.3,-12.9,0.2
CC1CCN(C(=O)c2cc(-c3ccccc3O)on2)CC1,99.1*,1,1.2,63.8*,6.2
CCOC(=O)C(CC)n1cnc2c(cnn2-c2ccc(Cl)cc2)c1=O (configuration not stated),17.8,1,1.2,12.4,-1.0
COc1ccc(-c2cc(-c3ccccc3O)[nH]n2)cc1OC,23.4,1,1.2,-9.1,-7.0
Cc1cccc(N(C)C(=O)c2cc3cc4ccc(C)cc4nc3o2)c1,36.4,0.9,1.4,23.1,-0.8
CC(=O)Nc1sc2c(c1CN1CCN(C)CC1)CCCC2,nt,nt,1,nt,nt
c1ccc(-c2ccccc2-c2nc(-c3cccnc3)no2)cc1,-0.5,1,1.2,-10.2,4.9
COc1cccc(-c2noc(-c3cccs3)n2)c1,-8.4,0.9,1.3,66.5*,-0.3
COc1ccc(OC)c(C2=NOC(C(=O)NCc3ccco3)C2)c1 (configuration not stated),nt,nt,1.1,nt,nt
Cn1ncc(C#N)c1NC(=O)c1cc(-c2ccccc2Cl)on1,nt,nt,1.2,nt,nt
O=C(c1cc(-c2ccc(Cl)c(Cl)c2)on1)N1CCCCC1,43.0,1,1.5,92.4*,-1.3
Cc1ccc(NC(=O)Nc2cccs2)cc1,21.3,1,1.5,53.7*,-0.1
COC(=O)[C@@]1(Cc2ccccc2)[C@H]2c3cc(C(=O)N(C)C)n(Cc4cc(C)n(C)n4)c3C[C@H]2CN1C(=O)c1ccccc1,nt,nt,1,nt,nt
Cn1c(C(=O)Nc2ccc3c(c2)OCO3)cc2sccc21,78.7*,0.8,1.2,38.4,3.3
COC(=O)CNC(=O)C1(C)C=CC2(CCCCC2)N1C(=O)OC (configuration not stated),nt,nt,1,nt,nt
